Bioassay records as filed in PubChem BioAssay.
MrgX1 PAM – allosterically activates human MrgX1 receptor signaling; Q96LB2; MrgX1-HEK293, Fluo-4 calcium flux, FDSS; active compounds read high; B-score at 10 µM; 310,000 compounds, 0.63% hits; AID 588675;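 active means plate-corrected calcium response at least 3 library SD above typical, normal starting fluorescence, not activating the receptor alone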;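 further: compound read alongside a low EC10 to EC30 dose of BAM8-22 agonist; peak minus trough fluorescence over baseline measured at the second addition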
Target sequence (Q96LB2 whole entry, looked up): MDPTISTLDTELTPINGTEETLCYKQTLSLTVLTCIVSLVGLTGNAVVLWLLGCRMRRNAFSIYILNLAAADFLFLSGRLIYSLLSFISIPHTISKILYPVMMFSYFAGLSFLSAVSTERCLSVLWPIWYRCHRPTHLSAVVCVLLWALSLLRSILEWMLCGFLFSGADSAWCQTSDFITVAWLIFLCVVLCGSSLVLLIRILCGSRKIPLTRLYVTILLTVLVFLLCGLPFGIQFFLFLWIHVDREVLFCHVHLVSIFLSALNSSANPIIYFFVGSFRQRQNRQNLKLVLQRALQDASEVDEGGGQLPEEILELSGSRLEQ
MrgX1 agonist – human MrgX1 receptor agonism, primary screen | MrgX1-HEK293 cells, Fluo-4 calcium fluorescence, agonist mode; active compounds read high | B-score at 10 µM | 310,000 compounds, 0.44% hits | AID 588627;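 active means calcium response B-score plate-corrected fluorescence ratio at least 3 library SD, with starting fluorescence B-score inside 5 SD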
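Assay system: stable human MrgX1 HEK293 cell line. Quantity: 15,000 cells per well. Schedule: cells plated overnight, dye loaded 0.5 h 37 °C, 0.5 h room temperature. Detection: Fluo-4 NW calcium-flux fluorescence, kinetic read. Read-out basis: peak-minus-minimum fluorescence over baseline, converted to B scores. Control set: positive and negative control wells on each plate.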
RGS4 pot – RGS4 potentiation or activation; 310,000 compounds, 0.92% hits; B-score at 10 µM; HEK293 M3R/inducible RGS4, carbachol calcium flux Fluo4; active compounds read low;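 active means B-score of the integrated calcium signal more than 4 SD below the library mean, with starting fluorescence not abnormally high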;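 further: negative B-score means reduced calcium response which marks RGS4 activation or potentiation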
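Detection: kinetic calcium fluorescence imaging with Fluo4-AM dye, 2 µM / Material: HEK293 cells with stable M3R and inducible RGS4 / Schedule: recording 10 s baseline at 1 Hz, 100 s post-agonist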
RGS4 inh – human RGS4 inhibition | HEK293 M3R/RGS4 inducible, Fluo-4 calcium flux; active compounds read high; triggered by carbachol at its EC20 | B-score at 10 µM | 310,000 compounds, 0.45% hits;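 active means B-score, a plate-corrected calcium signal, over three deviations above library mean, with baseline fluorescence within five deviations of library mean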;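 further: RGS4 expression induced by doxycycline in cells with stable M3 receptor; B-score is computed from the integrated fluorescence ratio over baseline after carbachol; higher B-score means a larger calcium signal and so more RGS4 inhibition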
MrgX1 antag – antagonists of human MrgX1 receptor | 310,000 compounds, 1.3% hits | AID 588676 | B-score at 10 µM | MRGX1-HEK293 calcium flux, Fluo-4, BAM8-22 antagonism; active compounds read low;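 active means calcium-response B-score plate-corrected more than 3 library SD below zero, starting fluorescence within 5 deviations, no agonist response on first addition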;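 further: peak minus trough fluorescence over baseline after final BAM8-22 challenge near maximal dose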
* marks the source's active call; other numbers are inactive results; i = inactive; . = no result given. The list is not random: actives were taken first. Their share in the collection is about 3.5%.

SMILES	MrgX1 PAM	MrgX1 agonist	RGS4 pot	RGS4 inh	MrgX1 antag
CCOc1ccc(C2C=C(c3ccc(F)cc3)Nc3ncnn32)cc1 (stereo not given)	8.36*	i	i	i	i
C/C(=C/C#N)Nc1ccc(C)cc1	12*	i	i	i	i
Cc1ccc([N+](=O)[O-])cc1N(CC(=O)NC1CCCC1)S(C)(=O)=O	11.2*	i	i	i	i
COc1cccc(C(=O)Nc2cccc(-c3ccc(N4CCOCC4)nn3)c2)c1OC	i	i	-7.45*	i	i
Cc1c(CCOC(=O)C23CC4CC(CC(C)(C4)C2)C3)sc[n+]1Cc1ccccc1	i	i	i	i	i
CCC1C(c2ccccc2)N(C)C(c2ccccc2)CC1(O)c1ccccc1 (stereo not given)	i	i	-7.66*	i	i
CCCCN(C(=O)COC(=O)COc1c(C)cc(C)cc1C)c1c(N)n(CCC)c(=O)[nH]c1=O	i	i	i	i	-8.25*
COc1c2c(nc3occc13)C(CC=C(C)C)(OC)C(=O)C=C2 (stereo not given)	12.3*	i	i	i	i
Cc1cc(Cl)ccc1OCC(=O)NNC(=O)c1cccnc1	i	i	i	i	i
CN(C)CCCNC(=O)N1c2ccccc2C=Cc2ccccc21	i	i	-7.24*	i	i
COc1ccc(CCNC(=O)C23CN(Cc4ccccc4)CC2C(c2cccc([N+](=O)[O-])c2)=NO3)cc1 (stereo not given)	i	i	i	i	-8.34*
COc1ccc(S(=O)(=O)NCC2CCCO2)cc1NC(=O)c1ccc(Cl)cc1 (stereo not given)	i	i	i	i	i
Cc1ccc(N(C)C(=O)c2cnn(-c3ccccc3)c2C)c(C)c1	i	i	i	i	i
CC(Oc1ccc(Cl)cc1Cl)c1nc(-c2ccc(NC(=O)c3ccncc3)cc2)no1 (stereo not given)	i	i	i	i	-5.25*
Cc1ccc(-n2c(C)nnc2SCC(=O)NC2CCCC2)cc1	i	i	i	i	i
CCN(CCCNC(=O)CCCCn1c(=O)[nH]c2ccccc2c1=O)c1ccccc1	i	i	i	i	-5.03*
COCCn1c(C)cc(C(=O)CSc2nc3nc(C)cc(C)n3n2)c1C	i	i	i	i	i
Cc1c(Br)c([N+](=O)[O-])nn1CC(=O)NCCc1c[nH]c2ccccc12	i	i	i	i	-5*
CC(C)NC[C@@H](O)c1ccc(O)c(O)c1	i	31.9*	i	i	i
COC(=O)c1ccccc1-c1ccc(C(c2c(C)[nH][nH]c2=O)c2c(C)[nH][nH]c2=O)o1	i	i	i	i	i
COc1cccc(C(=O)N2CCN(CCCc3ccccc3)CC2)c1OC	i	i	.	.	i
COC(=O)C1=NN(C(=O)c2ccc(C)cc2)C(O)(c2ccc(Cl)cc2)C1 (stereo not given)	i	66.6*	i	i	i
c1ccc(C2OC3c4cccc5cccc(c45)C3N2c2ccccc2)cc1 (stereo not given)	i	34.1*	i	i	i
O=Cc1ccc(Oc2ccc(F)cc2)nc1	i	i	i	i	-4.52*
O=C(CN1CCCC1)N1c2ccccc2Sc2ccc(C(F)(F)F)cc21	i	i	-8.1*	i	i
CCCn1c(SCC(=O)N2N=C3/C(=C/c4ccc(OC)cc4)CCCC3C2c2ccc(OC)cc2)n[nH]c1=O (stereo not given)	i	i	i	i	-5.14*
Cc1ccc(CN2C(=O)/C(=C\c3ccc(C(=O)NCc4cccnc4)cc3)Oc3ccccc32)cc1	i	i	i	i	-4.56*
CC(c1ccccc1)n1c(SCC(=O)Nc2ccccc2)n[nH]c1=O (stereo not given)	i	i	i	i	i
CCOc1cc(N2CCOCC2)c(OCC)cc1NC(=O)COC(=O)COc1ccc(C#N)cc1	i	i	i	i	-6.32*
CC(C)(C)[C@H]1C=C(C(=O)N2CCN(Cc3ccccc3)CC2)O[C@@H](OCc2ccc(CO)cc2)C1	7.44*	i	i	i	i
